TRPC6 act = mouse TRPC6 channel activators, primary screen, cell-based, HEK293, membrane potential dye. Short transient receptor potential channel 6 (Mus musculus), Q61143. HEK293-TRPC6 membrane potential dye fluorescence; hits give high values. B-score at 10 µM. 310,000 tested, 0.13% active. AID 2550, 2010;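 active = B-score of the integrated fluorescence ratio above library mean plus 3 SD, and starting fluorescence ratio within library mean plus 5 SD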;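 also: higher score means more depolarization so channel activation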
Target sequence (Q61143 whole entry, looked up): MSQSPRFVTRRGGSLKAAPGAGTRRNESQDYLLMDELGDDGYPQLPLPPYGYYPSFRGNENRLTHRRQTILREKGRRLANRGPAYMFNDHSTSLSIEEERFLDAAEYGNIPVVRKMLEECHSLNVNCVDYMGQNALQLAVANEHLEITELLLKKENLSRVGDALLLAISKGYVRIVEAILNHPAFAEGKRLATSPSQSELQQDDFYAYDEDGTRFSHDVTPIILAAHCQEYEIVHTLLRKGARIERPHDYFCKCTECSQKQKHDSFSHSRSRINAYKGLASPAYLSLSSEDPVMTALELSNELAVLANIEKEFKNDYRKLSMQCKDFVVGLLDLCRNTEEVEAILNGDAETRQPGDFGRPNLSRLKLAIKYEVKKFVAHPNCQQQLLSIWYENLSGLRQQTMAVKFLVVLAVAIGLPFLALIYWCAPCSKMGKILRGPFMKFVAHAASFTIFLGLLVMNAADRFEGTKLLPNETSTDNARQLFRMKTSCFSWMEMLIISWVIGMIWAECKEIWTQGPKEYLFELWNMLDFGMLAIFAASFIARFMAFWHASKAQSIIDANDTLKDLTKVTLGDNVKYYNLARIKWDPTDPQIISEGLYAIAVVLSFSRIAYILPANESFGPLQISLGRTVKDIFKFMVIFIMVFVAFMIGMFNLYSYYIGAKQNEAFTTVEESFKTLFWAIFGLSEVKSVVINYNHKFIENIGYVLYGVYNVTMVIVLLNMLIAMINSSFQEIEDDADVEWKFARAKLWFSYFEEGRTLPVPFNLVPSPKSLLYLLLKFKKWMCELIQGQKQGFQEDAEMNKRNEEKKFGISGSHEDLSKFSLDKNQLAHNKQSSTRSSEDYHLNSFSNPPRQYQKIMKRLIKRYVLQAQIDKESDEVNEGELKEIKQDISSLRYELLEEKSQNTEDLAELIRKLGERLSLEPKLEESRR
TRPC6 inh = mouse TRPC6 channel inhibitors, primary screen, cell-based, HEK293, membrane potential dye; Short transient receptor potential channel 6 (Mus musculus), Q61143; ACh-evoked depolarization; hits give low values; B-score at 10 µM; 310,000 tested, 1.1% active;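 active = B-score under library mean minus 3 SD, initial fluorescence not abnormally high, positive integrated signal ratio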;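 also: B-score derived from integrated fluorescence ratio over the kinetic read; more negative B-score means stronger inhibition of depolarization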
TRPC4 act = activators of mouse TRPC4 channel, primary screen, Fluo4 calcium, HEK293 TRPC4beta/mu-opioid cells; Fluo4 calcium fluorescence; hits give high values; B-score at 10 µM; 310,000 tested, 0.49% active;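 active = B-score above 5 SD of library B-scores, and initial fluorescence ratio not above library mean plus 5 SD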;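 also: positive B-score marks a calcium rise read as TRPC4 activation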
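System: HEK293 cells stably co-expressing mouse TRPC4beta and mu-opioid receptor; Schedule: Fluo4 dye loading 45 min at room temperature, 110 s recording; Detection: Fluo4 fluorescence, kinetic; Evaluation: B-scored integrated calcium fluorescence ratio; Controls: buffer (low) and maximal DAMGO (high).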
TRPC4 block = inhibitors of mouse TRPC4 channel, primary screen, Fluo4 calcium, HEK293 TRPC4beta/mu-opioid cells | DAMGO-evoked Fluo4 calcium flux; hits give low values | B-score at 10 µM | 300,000 tested, 0.39% active | AID 2247, 2010;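 active = B-score over 3 SD under the library average, no early fluorescence shift, positive overall ratio signal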
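Assay system: HEK293 cells with stable TRPC4beta plus mu-opioid receptor expression; Probe or stimulus: DAMGO in two steps, submaximal then maximal; Dosing: single-point compound dosing; Measured by: Fluo4 calcium-dye fluorescence, kinetic read; Read-out basis: B score from integrated Fluo4 fluorescence ratio.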
TRPC4 potent = positive allosteric modulators of TRPC4, primary screen, cell-based, mouse TRPC4beta, HEK293 mu-opioid, Fluo-4 calcium. DAMGO EC20, Fluo-4 Ca2+ flux; hits give high values. Short transient receptor potential channel 4 (Mus musculus), Q9QUQ5. B-score at 10 µM. 310,000 tested, 0.42% active;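 active = B-score of calcium response area above 5 SD of library B-scores, with initial fluorescence ratio within 5 SD of library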;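 also: B-score of integrated fluorescence ratio over time as area under calcium response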
TRPC4 spec 2 = second selectivity test of TRPC6 inhibitors: effect on mouse TRPC4. shares compounds with TRPC6 inh. 920 tested, 42% active. AID 2776. inhibition, % at 10 µM. HEK293 TRPC4/MOR, membrane potential dye fluorescence; channel activated by saturating DAMGO dose;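 active = compounds whose fluorescence signal differed from control wells by over 3 SD, either direction, in both duplicate plates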
TRPC4 spec = mouse TRPC4 modulation by TRPC6 hits, confirmation, selectivity assay for TRPC6 inhibitor project, cell-based, HEK293 TRPC4/mu-opioid, membrane potential dye. shares compounds with TRPC6 inh. membrane potential fluorescence. activity change, negative = inhibition, % at 10 µM. 920 tested, 61% active;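 active = rise or fall in signal beyond 3 SD of buffer-only wells in both replicate plates, either sign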;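 also: integrated kinetic ratio of fluorescence range over baseline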
HEK293 MPD ctr 2-1 = nonspecific membrane potential effects, parental HEK293, confirmation, counter-screen for TRPC6 inhibitor project, cell-based, second counter screen | shares compounds with TRPC6 inh | parental HEK293 membrane potential dye fluorescence; maximal acetylcholine challenge after compound addition | signal change vs control, % at 10 µM | 920 tested, 31% active | AID 2779, 2010;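 active = membrane potential signal moving either way by over 3 SD of the maximum-effect control, in both duplicate plates, meaning non-specific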
HEK293 MPD ctr-1 = membrane potential modulation in parental HEK293, confirmation, counter-screen for TRPC6 inhibitor project, cell-based; shares compounds with TRPC6 inh; 920 tested, 60% active; membrane potential signal change, % at 10 µM; AID 2780, 2010; parental HEK293 membrane potential dye fluorescence;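 active = membrane potential signal shifting up or down by more than 3 SD of buffer-only wells, on both duplicate plates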
HEK293 MPD ctr-2 = parental HEK293 membrane potential modulation, confirmation, counter-screen for TRPC6 modulator project, cell-based; shares compounds with TRPC6 inh; membrane potential dye fluorescence; membrane potential signal change, % at 10 µM; 2,400 tested, 51% active; AID 488924, 2010;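 active = membrane potential signal moves up or down beyond 5 SD from buffer-only wells, on both duplicate plates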
HEK293 MPD ctr 2-2 = second counter-screen for TRPC6 modulators: effect in parental HEK293 cells; AID 488926; shares compounds with TRPC6 inh; membrane potential dye fluorescence; after compound, maximal acetylcholine stimulation; 2,400 tested, 14% active; inhibition, % at 10 µM;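 active = membrane potential signal drops by more than 5 SD from the mean control signal, in both duplicate plates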;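 also: plate controls were acetylcholine ECmax control wells for no effect and buffer only wells for full effect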
TRPC4/MOR mod = TRPC4 modulation by TRPC6 hit compounds, confirmation, selectivity assay for TRPC6 modulator project, cell-based, HEK293 TRPC4/mu-opioid, membrane potential dye, mouse; shares compounds with TRPC6 inh; membrane potential fluorescence; percent change from control (negative = decrease, positive = increase), % at 10 µM; 2,400 tested, 69% active;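 active = membrane potential signal moved up or down beyond 5 SD of buffer control wells, in both duplicate plates, actives on both sides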;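 also: plate controls were assay buffer wells for no effect and DAMGO maximal-effect wells for full effect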
TRPC4 ctr inh 2 = second check of whether TRPC6 modulators also affect mouse TRPC4. AID 488928. HEK293 TRPC4/mu-opioid, membrane potential dye fluorescence; stimulated with maximal-effect DAMGO. shares compounds with TRPC6 inh. inhibition, % at 10 µM. 2,400 tested, 55% active;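 active = drop in membrane potential signal beyond 5 SD of the control wells in both duplicate plates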;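 also: TRPC4 counter screen for TRPC6 hits run under conditions tuned for TRPC6 not TRPC4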
TRPC6 inh conf = mouse TRPC6 channel inhibitors, confirmation, HEK293 cells, membrane potential dye, duplicate; shares compounds with TRPC6 inh; ACh-evoked depolarization; inhibition, % at 10 µM; 3,300 tested, 43% active;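 active = fluorescence ratio falls more than 5 SD below the full-stimulation control mean, in both duplicate runs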;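 also: integrated fluorescence ratio of peak minus minimum over baseline after agonist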
TRPC6 act confirm = mouse TRPC6 channel activators, confirmation, HEK293 cells, membrane potential dye, duplicate; shares compounds with TRPC6 inh; HEK293-TRPC6 membrane potential dye fluorescence, FDSS; activation, % at 10 µM; 2,800 tested, 11% active;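 active = ratio signal rise beyond 5 SD above unstimulated control wells' mean, seen in both duplicate runs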;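 also: plate controls were buffer EC0 wells for no effect and acetylcholine ECmax response for full effect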
Starred values were filed as active, the others as inactive; i = inactive; · = not tested or not shown; + = active, no number. In the library only some 2.3% were active in any assay of this set; here they are far more common.

SMILES	TRPC6 act	TRPC6 inh	TRPC4 act	TRPC4 block	TRPC4 potent	HEK293 MPD ctr-2	HEK293 MPD ctr 2-2	TRPC4/MOR mod	TRPC4 ctr inh 2	TRPC6 inh conf	TRPC6 act confirm	others
CCOC(=O)Cn1c(-c2ccccn2)nc2ccccc21	i	i	i	i	i	·	·	·	·	·	·
CC(C)N1C(=O)CSC1c1ccc(Br)cc1 (configuration not stated)	i	i	i	i	i	·	·	·	·	·	·
Cc1ccc(CNC(=O)CCC2CCCN(Cc3c(C)nn(C(C)C)c3C)C2)o1 (configuration not stated)	i	i	i	i	i	·	·	·	·	·	·
CCCCCc1nc2sc3c(c2c(=O)n1NC(=O)c1ccc([N+](=O)[O-])cc1)CC(C)(C)OC3	i	-5.66*	i	i	i	i	i	i	63.5%*	56.5%*	i
CCN(CC)CCCN(C(=O)c1ccc(F)cc1)c1nc(-c2ccc(OC)cc2)cs1	i	-6.74*	i	i	i	·	·	·	·	72.8%*	i	TRPC4 spec 2=33.0%*;TRPC4 spec=i;HEK293 MPD ctr 2-1=i;HEK293 MPD ctr-1=i
COc1ccccc1C(=O)COC(=O)c1nc(Cl)ccc1Cl	i	i	i	i	i	·	·	·	·	·	·
Cc1c(CCOC(=O)CC23CC4CC(CC(C4)C2)C3)sc[n+]1Cc1ccccc1	i	-5.27*	i	-6*	i	i	i	i	39.5%*	56.0%*	i
CCOC(=O)C1CCN(C(=O)c2cccc(S(=O)(=O)Nc3ccc(C)cc3C)c2)CC1	i	-5.27*	i	i	i	i	i	12.5%*	i	36.5%*	·
Cc1ccc(C(=O)c2c3ccc(C(F)(F)F)cc3[n+]([O-])n2CCCN)cc1	i	-8.1*	i	i	i	·	·	·	·	76.2%*	i	TRPC4 spec 2=49.5%*;TRPC4 spec=-12.2%*;HEK293 MPD ctr 2-1=i;HEK293 MPD ctr-1=-157.5%*
Cc1cc(C)n2nc(C(=O)N/N=C/c3ccco3)nc2n1	i	-6.56*	i	i	i	-275.0%*	i	-50.0%*	32.5%*	i	i
COc1ccc2nc(C)cc(Nc3ccc(C)cc3)c2c1	i	-6.62*	i	-7*	i	·	·	·	·	68.4%*	i	TRPC4 spec 2=42.5%*;TRPC4 spec=-25.9%*;HEK293 MPD ctr 2-1=i;HEK293 MPD ctr-1=-272.5%*
CC(C)(C)c1ccc(OCCCNC2CCCC2)cc1	i	-5.82*	i	i	i	209.0%*	62.0%*	47.0%*	40.0%*	66.5%*	·
Cn1c(=O)c2c(O)c(C=Nc3ccc(F)cc3)c(=O)n(C)c2n(C)c1=O	i	-6.58*	i	i	i	-91.5%*	i	-14.5%*	i	i	i
CCOC(=O)c1cnc2ccc(Cl)cc2c1NCCN(C)C	i	-6.55*	i	i	i	-104.5%*	i	-18.5%*	49.0%*	45.5%*	i
CCOc1ccc(CCNC(=O)c2ccc(Cl)c(S(=O)(=O)N3CCOCC3)c2)cc1OCC	i	i	i	i	i	·	·	·	·	·	·
COc1ccc(OC)c(C(c2nnnn2Cc2ccccc2)N2CCN(C3CCCCC3)CC2)c1 (configuration not stated)	i	-5.74*	i	i	i	132.0%*	i	i	65.0%*	40.0%*	·
COc1cc(OC)c2c(-c3ccccc3)cc(=O)oc2c1C(CCN1CCCC(C)C1)c1ccc(N(C)C)cc1 (configuration not stated)	i	-5.9*	i	i	i	i	i	i	69.0%*	40.0%*	i
Cc1c(CCOC(=O)c2ccccc2)sc[n+]1CC(=O)c1ccc(Br)cc1	i	i	i	i	i	·	·	·	·	·	·
N=c1c(C(=O)NCCN2CCOCC2)cc2c(=O)n3ccccc3nc2n1Cc1ccc(F)cc1	i	-7.74*	i	i	i	-74.5%*	90.5%*	-17.0%*	45.0%*	56.0%*	i
Brc1cccc(-c2cnc3n2CCCCC3)c1	i	-5.42*	i	i	i	136.0%*	i	23.5%*	48.5%*	54.5%*	·
Cc1ccc2c(c1)N(Cc1cccc(C#N)c1)C=NS2(=O)=O	i	i	i	i	i	·	·	·	·	·	·
Cc1cccc2cc3c(nc12)-c1ccccc1C3=O	i	i	i	i	i	·	·	·	·	·	·
Cc1ccc(N=C2C(=O)Nc3ccccc32)cc1	i	i	i	i	i	·	·	·	·	·	·

Bioassay records: PubChem BioAssay, Johns Hopkins Ion Channel Center
